The source made the active and inactive calls. No cut-off for these calls is given here.
Legend:
[1] = target: T1, Hypoxia inducible factors; HIF-1-alpha, HIF-2-alpha (Homo sapiens, UniProt Q16665+Q99814); assay: Inhibition of HIF1 in human LN229 cells after 1 hr preincubation under hypoxic condition measured after 24 hrs by luciferase reporter gene assay; assay type: cell-based
In short: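 LN229-HRELux human glioma cells stably carry a luciferase reporter driven by six VEGF-derived HIF response elements. Cells were seeded at 3 × 10^4 per well and held 24 h in normoxia, then pretreated 1 h with compound at 0, 1, 5, 10 or 25 μM (vehicle 1% DMSO). They were then moved to hypoxia (1% O2) for 24 h, lysed and read for luciferase. Reference inhibitor ran alongside; quadruplicate wells; IC50 from concentration curve.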

[2] = target: T1, Hypoxia inducible factors; HIF-1-alpha, HIF-2-alpha; assay: Inhibition of HIF1 in human LN229 cells at 10 uM after 1 hr preincubation under hypoxic condition measured after 24 hrs by luciferase reporter gene assay; assay type: cell-based
In short: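 LN229 glioma cells stably transfected with VEGF promoter-luciferase (LN229-VEGF-Luc) were pretreated 1 h in normoxia with 10 μM (final) compound, then kept 24 h in normoxia or hypoxia. Luciferase was read as relative light units against vehicle control; triplicates, mean ± standard deviation.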

[3] = target: Hypoxia-inducible factor 1-alpha (Homo sapiens) (UniProt Q16665); assay: Inhibition of hypoxia-induced HIF1alpha accumulation in human LN229 cells at 20 uM after 1 hr preincubation measured after 24 hrs by Western blot analysis; assay type: functional, cell-based; settings: LN-229
Hypoxia-inducible factor 1-alpha (Homo sapiens), sequence (Q16665 whole entry, looked up): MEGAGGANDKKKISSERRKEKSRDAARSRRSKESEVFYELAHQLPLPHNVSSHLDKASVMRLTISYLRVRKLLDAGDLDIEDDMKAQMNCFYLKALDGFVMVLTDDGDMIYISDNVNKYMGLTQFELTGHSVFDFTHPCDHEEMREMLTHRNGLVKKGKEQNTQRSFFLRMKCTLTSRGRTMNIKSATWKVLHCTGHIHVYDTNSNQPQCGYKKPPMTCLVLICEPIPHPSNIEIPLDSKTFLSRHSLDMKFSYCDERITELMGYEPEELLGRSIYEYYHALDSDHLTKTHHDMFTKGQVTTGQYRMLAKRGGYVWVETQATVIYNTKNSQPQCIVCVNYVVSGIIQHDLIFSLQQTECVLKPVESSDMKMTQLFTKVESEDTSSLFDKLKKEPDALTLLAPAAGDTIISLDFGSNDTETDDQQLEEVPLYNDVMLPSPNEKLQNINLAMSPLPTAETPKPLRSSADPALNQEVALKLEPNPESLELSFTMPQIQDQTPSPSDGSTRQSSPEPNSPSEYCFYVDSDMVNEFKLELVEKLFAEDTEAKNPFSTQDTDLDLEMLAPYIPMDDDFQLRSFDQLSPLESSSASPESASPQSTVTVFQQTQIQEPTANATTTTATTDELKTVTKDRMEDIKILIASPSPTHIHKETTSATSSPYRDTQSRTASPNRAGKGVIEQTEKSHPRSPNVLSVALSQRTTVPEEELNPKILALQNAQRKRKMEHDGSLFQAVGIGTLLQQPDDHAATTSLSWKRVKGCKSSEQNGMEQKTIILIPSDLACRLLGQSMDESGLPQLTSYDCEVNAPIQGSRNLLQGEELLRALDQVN
In short: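 Western blot for HIF-1α in LN229 cells after 1 h pretreatment with inhibitor at 20 μM final (bortezomib control 100 nM), followed by 24 h in normoxia or hypoxia.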

[4] = system: LN229; assay: Ratio of KCN-1 IC50 to compound IC50 for HIF1 in human LN229 cells under hypoxic condition; assay type: cell-based

In the case of CCCCN(Cc1ccc2c(c1)C=CC(C)(C)O2)S(=O)(=O)c1ccc(OC)c(OC)c1, the IC50 [1] is reported as 3.3 µM.
Molecule CC(C)CS(=O)(=O)N(Cc1ccc2c(n1)C=CC(C)(C)O2)c1ccccc1 has an IC50 [1] of 0.9 µM.
In the case of COc1ccc(S(=O)(=O)N(Cc2ccc3c(c2)CC(C)(C)O3)C2CCCCC2)cc1OC, the IC50 [1] is reported as 8.2 µM.
CC1(C)C=Cc2nc(CN(c3ccccc3)S(=O)(=O)c3ccc4c(c3)OCCO4)ccc2O1 showed an IC50 [1] of 0.9 µM.
Work on COc1ccc(S(=O)(=O)N(Cc2ccc3c(n2)C=CC(C)(C)O3)C2CCCCCC2)cc1OC yielded an IC50 [1] of 6.6 µM.
In the case of COc1ccc(S(=O)(=O)N(CCC(C)C)Cc2ccc3c(c2)C=CC(C)(C)O3)cc1OC, the IC50 [1] is reported as 1.6 µM.
Molecule C#CCN(Cc1ccc2c(c1)C=CC(C)(C)O2)S(=O)(=O)c1ccc(OC)c(OC)c1 has an IC50 [1] of 1.3 µM.
In the case of COc1ccc(S(=O)(=O)N(Cc2ccc3c(n2)C=CC(C)(C)O3)c2ccccc2)cc1OC, the IC50 [1] is reported as 1.3 µM.
In the case of Cc1cc(C)cc(S(=O)(=O)N(Cc2ccc3c(c2)C=CC(C)(C)O3)c2ccccc2)c1, the IC50 [1] is reported as 0.5 µM.
COc1ccc(S(=O)(=O)N(Cc2ccc3c(c2)C=CC(C)(C)O3)c2ccccc2)cc1 was tested, and the IC50 [1] was 0.6 µM.
COc1ccc(S(=O)(=O)N(Cc2ccc3c(c2)CC(C)(C)O3)C(C)C)cc1OC showed an IC50 [1] of 1.5 µM.
COc1ccc(NCc2ccc3c(c2)C=CC(C)(C)O3)cc1OC showed an IC50 [1] of 3 µM.
COc1ccc(S(=O)(=O)N(Cc2cnc3c(c2)C=CC(C)(C)O3)c2ccccc2)cc1OC gave an IC50 [1] of 2.5 µM.
CC1(C)C=Cc2nc(CN(c3ccccc3)S(=O)(=O)c3cccc4cccnc34)ccc2O1 gave an IC50 [1] of 0.9 µM.
In the case of COc1ccc(S(=O)(=O)N(Cc2ccc3c(c2)C=CC(C)(C)O3)C(C)C)cc1OC, the IC50 [1] is reported as 3.1 µM.
With CCC1(C)C=Cc2cc(CN(c3ccccc3)S(=O)(=O)c3ccc(OC)c(OC)c3)ccc2O1 (stereo not drawn) the IC50 [1] was 2.2 µM.
COc1ccc(S(=O)(=O)N(Cc2ccc3c(c2)CC(C)(C)O3)C2CCCCCC2)cc1OC gave an IC50 [1] of 9.1 µM.
With COc1c(C(C)n2cnc3ncccc32)ccc2c1C=CC(C)(C)O2 (stereo not drawn) the “HIF1 inhibition activity call (active/inactive)” value [2] was “Active” and the inhibition [3] was “inactive”.
CCCCN(Cc1ccc2c(c1)CC(C)(C)O2)S(=O)(=O)c1ccc(OC)c(OC)c1 was tested, and the IC50 [1] was 0.478 µM, the “HIF1 inhibition activity call (active/inactive)” value [2] was “Active” and the inhibition [3] was “inactive”.
Work on Cc1ccc(N(C)Cc2ccc3c(c2)C=CC(C)(C)O3)c(C)c1 yielded an IC50 [1] of 2.6 µM.
With COc1ccc(S(=O)(=O)N(Cc2cc3c(cn2)OC(C)(C)C=C3)C2CCCCC2)cc1OC the IC50 [1] was 1.1 µM.
In the case of CC1(C)C=Cc2nc(CN(c3ccccc3)S(=O)(=O)C3CC3)ccc2O1, the IC50 [1] is reported as over 25 µM.
Work on CN(Cc1ccc2c(c1)C=CC(C)(C)O2)c1ccccn1 yielded an IC50 [1] of 8.4 µM.
COc1ccc(S(=O)(=O)N(Cc2ccc3c(n2)C=CC(C)(C)O3)C2CCCCCCC2)cc1OC gave an IC50 [1] of 0.7 µM.
In the case of COc1ccc(S(=O)(=O)N(Cc2ccc3c(c2)CC(C)(C)O3)C2CCCC2)cc1OC, the IC50 [1] is reported as 0.378 µM, the “HIF1 inhibition activity call (active/inactive)” value [2] is reported as “Active” and the inhibition [3] is reported as “inactive”.
In the case of COc1ccc(S(=O)(=O)N(Cc2ccc3c(c2)CC(C)(C)O3)c2ccccc2)cc1OC, the IC50 [1] is reported as 0.306 µM, the Ratio IC50 [4] is reported as over 2 and the “HIF1 inhibition activity call (active/inactive)” value [2] is reported as “Active”. For the same molecule, the inhibition [3] was “Active”.
COc1ccc(S(=O)(=O)N(Cc2ccc3c(c2)C=CC(C)(C)O3)C2CCCCC2)cc1OC showed an IC50 [1] of 4 µM.
In the case of CCCCN(Cc1ccc2c(n1)C=CC(C)(C)O2)S(=O)(=O)c1ccc(OC)c(OC)c1, the IC50 [1] is reported as 0.9 µM.
COc1ccc(N(C)Cc2ccc3c(c2)C=CC(C)(C)O3)cc1OC gave an IC50 [1] of 5 µM.
CC1(C)C=Cc2cc(CN(c3ccccc3)S(=O)(=O)c3ccc([N+](=O)[O-])cc3)ncc2O1 was tested, and the IC50 [1] was 1.8 µM.
For CC1(C)C=Cc2cc(CNc3ccc(C(=O)O)cc3)ccc2O1, the IC50 [1] was over 25 µM.
With CC1(C)C=Cc2cc(CN(c3ccccc3)S(=O)(=O)c3ccc(Br)cc3OC(F)(F)F)ccc2O1 the IC50 [1] was over 25 µM.
In the case of COc1ccc(S(=O)(=O)N(Cc2ccc3c(c2)C=CC(C)(C)O3)C(C)(C)C)cc1OC, the IC50 [1] is reported as 3.5 µM.
For CC1(C)C=Cc2nc(CN(c3ccccc3)S(=O)(=O)c3ccc(-c4ccccc4)cc3)ccc2O1, the IC50 [1] was 3.4 µM.
COc1ccc(S(=O)(=O)N(Cc2cnc3ccccc3c2)c2ccccc2)cc1OC was tested, and the IC50 [1] was 3.5 µM.
Work on CC1(C)C=Cc2cc(CN(c3ccccc3)S(=O)(=O)c3cc(Cl)ccc3Cl)ccc2O1 yielded an IC50 [1] of 2.1 µM.
COc1ccc(S(=O)(=O)N(Cc2ccc3c(n2)C=CC(C)(C)O3)C2CCCC2)cc1OC gave an IC50 [1] of 0.6 µM.
CC1(C)C=Cc2cc(CNc3ccccc3F)ccc2O1 was tested, and the IC50 [1] was over 25 µM.
COc1ccc(S(=O)(=O)N(Cc2ccc3c(n2)C=CC(C)(C)O3)c2ccc3c(c2)CCCC3)cc1OC gave an IC50 [1] of 6.2 µM.
COc1ccc(S(=O)(=O)N(Cc2cnc3c(c2)C=CC(C)(C)O3)C2CCCCC2)cc1OC was tested, and the IC50 [1] was over 25 µM.
COc1ccc(S(=O)(=O)N(Cc2ccc3c(c2)C=CC(C)(C)O3)C2CC2)cc1OC showed an IC50 [1] of 1.5 µM.
For COc1ccc(N(Cc2ccc3c(n2)C=CC(C)(C)O3)S(=O)(=O)c2ccc(OC)c(OC)c2)cc1OC, the IC50 [1] was over 25 µM.
CC(C)c1ccc(S(=O)(=O)N(Cc2cc3c(cn2)OC(C)(C)C=C3)C2CCCCC2)cc1 showed an IC50 [1] of 5.8 µM.
Molecule Cc1ccc(NCc2ccc3c(c2)C=CC(C)(C)O3)c(C)c1 has an IC50 [1] of over 25 µM.
Molecule CC1(C)C=Cc2cc(CNc3ccccc3Br)ccc2O1 has an IC50 [1] of over 25 µM.
In the case of CC(C)C[C@H](NC(=O)[C@H](Cc1ccccc1)NC(=O)c1cnccn1)B(O)O, the inhibition [3] is reported as “Active”.
COc1ccc(S(=O)(=O)N(Cc2ccc3c(n2)C=CC(C)(C)O3)C2CCCCC2)cc1OC gave an IC50 [1] of 0.8 µM.
Work on COc1ccc(S(=O)(=O)N(Cc2ccc3c(n2)C=CC(C)(C)O3)c2ccc(F)cc2)cc1OC yielded an IC50 [1] of 5.7 µM.
For C=CCN(Cc1ccc2c(c1)C=CC(C)(C)O2)S(=O)(=O)c1ccc(OC)c(OC)c1, the IC50 [1] was 3.4 µM.
CC1(C)C=Cc2nc(CN(c3ccccc3)S(=O)(=O)c3ccc4c(c3)OCO4)ccc2O1 gave an IC50 [1] of 6.5 µM.
For CCCS(=O)(=O)N(Cc1ccc2c(n1)C=CC(C)(C)O2)c1ccccc1, the IC50 [1] was 6.4 µM.
COc1ccc(S(=O)(=O)N(Cc2ccc3c(c2)C=CC(C)(C)O3)c2ccccc2)cc1OC was tested, and the “HIF1 inhibition activity call (active/inactive)” value [2] was “Active” and the inhibition [3] was “inactive”.
For COc1ccc(S(=O)(=O)N(Cc2ccc3c(n2)C=CC(C)(C)O3)C2CCC2)cc1OC, the IC50 [1] was 0.28 µM, the Ratio IC50 [4] was over 2 and the “HIF1 inhibition activity call (active/inactive)” value [2] was “Active”. For the same molecule, the inhibition [3] was “inactive”.
For CC(C)S(=O)(=O)N(Cc1ccc2c(n1)C=CC(C)(C)O2)c1ccccc1, the IC50 [1] was 13.4 µM.
In the case of COc1ccc(S(=O)(=O)N(Cc2cc3c(cn2)OC(C)(C)C=C3)c2ccccc2)cc1, the IC50 [1] is reported as 1.4 µM.
Work on CCCCS(=O)(=O)N(Cc1ccc2c(n1)C=CC(C)(C)O2)c1ccccc1 yielded an IC50 [1] of 5 µM.
Molecule CC1(C)C=Cc2nc(CN(c3ccccc3)S(=O)(=O)C3CCCCC3)ccc2O1 has an IC50 [1] of 0.4 µM.
For CC1(C)C=Cc2cc(CNc3ccccn3)ccc2O1, the IC50 [1] was 8.5 µM.
With COc1ccc(S(=O)(=O)N(Cc2ccc3c(c2)C=CC(C)(C)O3)C2CCCC2)cc1OC the IC50 [1] was 0.5 µM, the “HIF1 inhibition activity call (active/inactive)” value [2] was “Active” and the inhibition [3] was “Active”.
